Assay outcomes (PubChem)
Bfl-1 A1 inh: caspase 3/7 activation in MEF A1-2A-BIM cells, primary screen, A1 inhibitor project, cell-based, luminescence, HTS. Caspase-Glo 3/7 luminescence, 3 h; percent of clofoctol response, vehicle zero. AID 2462, 2010. caspase activation, % (concentration not given with the values). actives 0.066% (n = 330,000);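 active = over half of replicate activation scores above 10%, or exactly half above 10 with the replicate mean above 10; inconclusive = replicate mean below 10 yet half the replicates above 10; inactive = over half of replicates below 10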
MC4R antag cAMP: MC4R antagonists of cAMP signaling, primary screen, cell-based, TR-FRET, antagonist arm of biased-ligand search; Melanocortin receptor 4 (Homo sapiens), P32245; MC4R-expressing cells, MTII-stimulated cAMP, LANCE TR-FRET; inhibition, % at 6.5 µM; actives 0.48% (n = 360,000); AID 540295, 2011;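 active = inhibition above its plate's cutoff, the mean of tested wells on that plate plus 3 SD, cut at about 29% in these data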;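 also: 0% = Melanotan II alone and 100% = Melanotan II plus saturating MCL0020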
Target sequence (P32245 whole entry, looked up): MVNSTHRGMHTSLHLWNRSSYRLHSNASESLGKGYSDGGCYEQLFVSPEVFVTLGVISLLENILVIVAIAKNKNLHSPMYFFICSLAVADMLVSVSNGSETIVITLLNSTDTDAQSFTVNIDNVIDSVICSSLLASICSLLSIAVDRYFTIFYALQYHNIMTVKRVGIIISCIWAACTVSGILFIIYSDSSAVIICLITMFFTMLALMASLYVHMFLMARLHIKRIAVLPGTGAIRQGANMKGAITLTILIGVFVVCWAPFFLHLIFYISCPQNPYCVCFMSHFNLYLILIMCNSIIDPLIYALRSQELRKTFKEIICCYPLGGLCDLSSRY
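Material: U2OS-MC4R stable cell line | Reagent: Melanotan II challenge after compound preincubation | Doses: One concentration, 6.5 µM nominal | Incubation: 30-min compound preincubation, 1-h Melanotan II challenge, 1-h detection, room temperature | Signal: TR-FRET cAMP assay | Replicates: One well per compound, no replicates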
Tb MetRS inh: T. brucei MetRS inhibitors, primary screen, biochemical, luminescence | purified T. brucei MetRS, ATP depletion, Kinase-Glo luminescence | inhibition, % at 11.9 µM | actives 0.4% (n = 360,000) | AID 624268, 2012;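 active = inhibition above a per-plate cutoff of the control wells' mean inhibition plus 3 SD, cut at about 5.5% in these data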;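 also: 0% = DMSO wells median and 100% = median of wells with control inhibitor compound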
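Assay system: T. brucei methionyl-tRNA synthetase, purified | Medium: HEPES buffer with MgCl2, KCl, DTT, spermine, BSA, pyrophosphatase | Compound: 11.9 µM single point | Incubation: 15 min enzyme-compound preincubation, 2 h reaction, 10 min detection, 25 °C | Measured by: Kinase-Glo luciferase luminescence reporting remaining unconsumed ATP | Measure: % inhibition normalized to control-well medians | Replication: Singlicate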
NALP1 inh: NALP1 inflammasome inhibitors in reconstituted yeast, colorimetric, S. cerevisiae, triplicate retest; S. cerevisiae NALP1/ASC/caspase-1 growth, X-gal OD620, 72 h; inhibition, % at 10 µM; actives 0.61% (n = 280,000); AID 2071, 2009; in the data active = inhibition mostly above about 24%, no sharp cut-off; inactive = mostly below about 32%
NALP3 yeast inh: NALP3 inflammasome inhibitors in reconstituted yeast, primary screen, luminescence, uHTS | Yeast reconstituted NLRP3/ASC/caspase-1, beta-gal luminescence, 24 h | inhibition, % at 10 µM | actives 0.39% (n = 330,000) | AID 2825, 2010;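 active = inhibition of 50% or more; inactive = inhibition below 50%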;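 also: plate controls were induced DMSO wells for no effect and uninduced yeast grown without galactose for full effect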
MC4R ag barr: MC4R agonists recruiting beta-arrestin, primary screen, cell-based, luminescence, agonist arm of biased-ligand search; activation, % at 8.9 µM; actives 0.98% (n = 360,000); Melanocortin receptor 4 (Homo sapiens), P32245; AID 540308, 2011; U2OS MC4R beta-arrestin complementation; percent of melanotan II response, DMSO zero;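 active = activation above a per-plate cutoff, the mean activation of sample wells on that plate plus 3 SD, cut at about 8% in these data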
MC4R barr ag: MC4R beta-arrestin agonists, retest, confirmation, cell-based, luminescence, U2OS; activation, % at 8.9 µM; AID 602192, 2012; actives 31% (n = 2,400); U2OS MC4R beta-arrestin recruitment; scaled DMSO 0%, Melanotan II 100%; shares compounds with MC4R ag barr;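 active = mean activation across replicates above the hit cutoff set in the earlier primary screen, cut at about 8% in these data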
MOR DOR agonist: agonists of MOR-DOR heterodimerization, counter-screen for MC4R biased agonist project, cell-based, luminescence | shares compounds with MC4R ag barr | U2OS PathHunter beta-arrestin, beta-gal luminescence; percent of deltorphin B response, DMSO zero | activation, % at 9.2 µM | actives 5.8% (n = 2,400) | AID 602194, 2012;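 active = mean activation across replicates exceeds the hit threshold derived in the earlier primary screen, cut at about 18% in these data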;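 also: 100% = deltorphin B at 0.9 µM final and 0% = DMSO alone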
Starred values were filed as active, the others as inactive; u = inconclusive; x = not tested or not shown. Sampled rows, rich in hits. Any-hit rate of the full collection: about 2.5%.

SMILES	Bfl-1 A1 inh	MC4R antag cAMP	Tb MetRS inh	NALP1 inh	NALP3 yeast inh	MC4R ag barr	MC4R barr ag	MOR DOR agonist
Cc1nc2ccc(F)cc2cc1C(=O)Nc1ccc(Cl)c(Cl)c1	0.0	-1.3	-0.4	30.8	x	9.9*	-2.1	6.2
COc1ccccc1C(=O)Oc1ccccc1C(=O)Nc1ccccc1	-2.3	19.1	-0.5	-5.3	25.9	1.1	x	x
CCOc1cc(/C=N\NC(=O)c2ccc(NC(=O)C(C)(C)C)cc2)ccc1OC(=O)c1cccc(C)c1	-0.4	4.4	-0.2	-8.4	8.0	18.3*	4.4	4.7
CCN(CC)c1ncnc2c1ncn2[C@H]1CN(Cc2ccc(Cl)cc2)C[C@@H](CO)O1	x	-8.1	-0.2	x	x	1.0	x	x
Cc1ccc(C(=O)OCC(=O)Nc2cc(C(C)(C)C)no2)c(C)c1	0.9	17.9	-0.3	x	16.3	9.9*	7.5	10.4
O=C(Nc1cc(F)cc(F)c1)c1ccc(NCCc2ccccc2)c([N+](=O)[O-])c1	0.0	-3.6	-0.1	0.4	3.0	10.2*	-0.8	5.2
CCCc1c(C(=O)Nc2ccc(C(F)(F)F)cc2)cnn1-c1ccccc1	0.5	-3.2	-1.0	10.2	13.3	10.4*	-3.9	5.5
O=C1N/C(=N\N=C\c2cccs2)SC1Cc1ccc(Cl)c(Cl)c1 (stereo not drawn)	0.7	3.6	-0.1	8.0	18.6	10.1*	-2.5	4.0
C/C(=N\NC(=O)c1nn(C)c(C)c1Br)c1ccc(NC(=O)C2CCCC2)cc1	-0.8	-0.7	0.0	-0.6	10.3	-2.4	x	x
CCCCN(C(=O)CC1CCCC1)c1c(N)n(CCCC)c(=O)[nH]c1=O	-0.3	6.6	-0.4	x	9.1	-4.2	x	x
COc1ccc(Cc2nnc(NC(=O)CSc3ccccc3)s2)cc1	-1.4	-5.7	-0.9	38.1	6.1	13.8*	3.5	3.1
CC1(C(=O)NCc2ccc3c(c2)OCO3)CCN1C(=O)CCc1ccc(Cl)cc1Cl (stereo not drawn)	x	7.6	0.6	x	x	-0.6	x	x
O=C(Nc1ccc2oc(=O)ccc2c1)c1ccc(-c2cccc(Cl)c2)o1	-0.2	21.4	2.4	x	19.0	19.5*	-0.1	8.5
CN(C)c1ccc(-c2csc(C(O)(c3ccccc3)C(F)(F)F)n2)cc1 (stereo not drawn)	x	9.3	-0.1	x	x	-0.5	x	x
CCC1Sc2ccc(S(=O)(=O)CCC(=O)Nc3c(Cl)cc(OC)cc3OC)cc2NC1=O (stereo not drawn)	0.5	2.7	4.2	-0.2	20.6	-2.1	x	x
Cc1ccccc1C1c2[nH]c3ccccc3c2C[C@H]2C(=O)N(c3ccccc3C(=O)NCCCN3CCOCC3)C(=O)N12 (stereo partly drawn)	1.5	10.0	0.6	13.1	12.1	-1.0	x	x
Cn1c(COc2ccc(F)cc2)nc2ccccc21	-4.9	14.1	-0.6	7.3	38.8	-0.8	x	x
C[C@H](CO)N1C[C@H](C)[C@@H](CN(C)S(=O)(=O)c2cccs2)Oc2ccc(NC(=O)Cn3cnnn3)cc2C1=O	x	10.7	0.1	x	12.9	0.6	x	x
C=C(C)Cc1c(C)c(C#N)c2nc3ccccc3n2c1NCCCN(C)C	-0.4	-5.2	-1.0	21.2	4.5	0.3	x	x
